In ChEMBL document CHEMBL2390832, “Synthesis and activity evaluation of tilorone analogs as potential anticancer agents” (Eur J Med Chem, 2013):
Where a name gives a salt, the structure may show the parent alone. Calls of active or inactive are those of the source. The calls are words filed in the database; no cut-off is given here.

What was measured:
[1] = Anticancer activity against human Hep3B cells after 48 hrs by MTT assay; type: functional, cell-based, Hep 3B2
Summary of the method: (§1)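 Cells seeded at 1 × 10⁴/well in DMEM with 10% FBS and left overnight at 37 °C, 5% CO₂. Five concentrations (1 µM–100 µM) diluted in DMEM were added and incubated for 48 h. MTT (10 µl of 5 mg/ml) was then added for 4 h at 37 °C. Formazan was dissolved in DMSO and absorbance read at 490 nm. At least three parallel runs; IC50 by regression analysis.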

HEK-293T = experiment: Cytotoxicity against human HEK293T cells after 48 hrs by MTT assay; type: cell-based; summary of the method: as §1
HeLa [2] = experiment: Anticancer activity against human HeLa cells after 48 hrs by MTT assay; type: functional, cell-based; summary of the method: as §1
Vero = experiment: Cytotoxicity against African green monkey Vero cells after 48 hrs by MTT assay; type: cell-based; conditions: Chlorocebus sabaeus; summary of the method: as §1
A549 [3] = experiment: Anticancer activity against human A549 cells after 48 hrs by MTT assay; type: functional, cell-based; conditions: A549, 48 h; summary of the method: as §1
A549 [4] = experiment: Anticancer activity against human A549 cells at =/> 100 uM after 48 hrs by MTT assay; type: functional, cell-based
Hep 3B2 = experiment: Anticancer activity against human Hep3B cells at =/> 100 uM after 48 hrs by MTT assay; type: functional, cell-based
HeLa [5] = experiment: Anticancer activity against human HeLa cells at =/> 100 uM after 48 hrs by MTT assay; type: functional, cell-based

SMILES	IC50 [1] [µM]	IC50 (HEK-293T) [µM]	IC50 (HeLa [2]) [µM]	IC50 (Vero) [µM]	IC50 (A549 [3]) [µM]	Activity (A549 [4])	Activity (Hep 3B2)	Activity (HeLa [5])
CCCN(CCC)CC(O)COc1ccc(-c2coc3cc(OCC(O)CN(CCC)CCC)ccc3c2=O)cc1 (centres undefined)	6.52	39.6	5.17	35.5	4.26			
O=C1c2cc(OCCn3cncn3)ccc2-c2ccc(OCCn3cncn3)cc21	> 100		> 100		> 100			
O=c1c(-c2ccc(OCC(O)CN3CCCCC3)cc2)coc2cc(OCC(O)CN3CCCCC3)ccc12 (centres undefined)	12	20.2	5.32	18.5	4.34			
CCOc1ccc2c(c1)C(=O)c1cc(OCCO)ccc1-2						inactive	inactive	inactive
CCCN(CCC)CC(O)COc1ccc2c(c1)C(=O)c1cc(OCC(O)CN(CCC)CCC)ccc1-2 (centres undefined)	9.43	54	6.78	57.8	7.42			
CCN(CC)CCCOc1ccc(-c2coc3cc(OCCCN(CC)CC)ccc3c2=O)cc1	76.1		82.4		73.5			
CCCNCCOc1ccc2c(c1)C(=O)c1cc(OCCNCCC)ccc1-2	5.17	8.59	2.73	8.47	2.96			
CCN(CC)CCOc1ccc2c(c1)C(=O)c1cc(OCCN(CC)CC)ccc1-2 [TILORONE HYDROCHLORIDE]	38.8	76.4	40	89.5	32.6			
CCN(CC)CC(O)COc1ccc(-c2coc3cc(OCC(O)CN(CC)CC)ccc3c2=O)cc1 (centres undefined)	30.4	52.9	27.8	60.1	25			
CCN(CC)CCOc1ccc2c(c1)C(=O)c1cc(OCCCl)ccc1-2	> 100		> 100		> 100			
O=c1c(-c2ccc(OCCCl)cc2)coc2cc(OCCCl)ccc12						inactive	inactive	inactive
CC(C)(C)NCCOc1ccc2c(c1)C(=O)c1cc(OCCNC(C)(C)C)ccc1-2	20.1	19.8	9.17	25.3	7.86			
CCOc1ccc2c(c1)C(=O)c1cc(OCCN(CC)CC)ccc1-2	84.8		107		> 100			
CN(C)CCCOc1ccc(-c2coc3cc(OCCCN(C)C)ccc3c2=O)cc1	24.4	41.9	22.2	34.9	20.6			
CCCCNCCOc1ccc2c(c1)C(=O)c1cc(OCCNCCCC)ccc1-2	3.34	11	2.21	8.89	2.65			
CCN(CC)CCOc1ccc(-c2coc3cc(OCCN(CC)CC)ccc3c2=O)cc1	35.2	107	26.4	102	19.4			
O=c1c(-c2ccc(OCCCBr)cc2)coc2cc(OCCCBr)ccc12						inactive	inactive	inactive
CCOc1ccc2c(c1)C(=O)c1cc(OCCN(C)C)ccc1-2	> 100		> 100		> 100			
O=C1c2cc(OCCn3ccnc3)ccc2-c2ccc(OCCn3ccnc3)cc21	> 100		> 100		> 100			
CCOc1ccc2c(c1)C(=O)c1cc(OCCCl)ccc1-2						inactive	inactive	inactive
CCN(CC)CC(O)COc1ccc2c(c1)C(=O)c1cc(OCC(O)CN(CC)CC)ccc1-2 (centres undefined)	21.5	56.4	20.2	48.6	16			
CC(C)(C)SCCOc1ccc2c(c1)C(=O)c1cc(OCCSC(C)(C)C)ccc1-2						inactive	inactive	inactive
O=C1c2cc(OCCn3ccnn3)ccc2-c2ccc(OCCn3ccnn3)cc21	> 100		> 100		> 100			
O=C1c2cc(OCC(O)CN3CCCCC3)ccc2-c2ccc(OCC(O)CN3CCCCC3)cc21 (centres undefined)	6.76	17.9	1.82	13	1.4			
CC(C)SCCOc1ccc2c(c1)C(=O)c1cc(OCCSC(C)C)ccc1-2						inactive	inactive	inactive
CN(C)CC(O)COc1ccc2c(c1)C(=O)c1cc(OCC(O)CN(C)C)ccc1-2 (centres undefined)	18.3	28.3	11.7	20.9	12.6			
CC(C)NCCOc1ccc2c(c1)C(=O)c1cc(OCCNC(C)C)ccc1-2	8.89	13.8	1.72	14.8	2.43			
